Assay results gathered from unrelated publications.
Lines come from different studies, so protocols differ.
Target: Cyclin-dependent kinase 14 (CDK14, Homo sapiens, UniProt O94921)

| SMILES | observed | technique | tested at | remaining binding [%] |
| --- | --- | --- | --- | --- |
| O=C(NCCCN1CCOCC1)c1ccc(Nc2ncc(Cl)c(-c3ccc(Cl)s3)n2)cc1 | binding | competition with immobilised ligand | 1 µM | 37 |
| COc1cnc(Nc2cccc(S(N)(=O)=O)c2)nc1N1CCN(c2ccccc2)C(=O)C1 | binding | competition with immobilised ligand | 1 µM | 100 |
| CN(C(=O)c1ccccc1)c1cc(N(C)c2ccc3c(c2)CCc2ccc(C(=O)NCCN4CCOCC4)cc2C3=O)ccc1F | cell-free assay | competition with immobilised ligand | 1 µM | 100 |
| O=C(c1ccc(Nc2ncc(Cl)c(-c3cc4ccccc4s3)n2)cc1)N1CCC(N2CCCC2)CC1 | binding | competition with immobilised ligand | 1 µM | 78 |
| O=C(Nc1cnc(Oc2ccc(F)cc2)nc1)N1CCc2ncccc2[C@@H]1c1ccc(F)cc1 | cell-free assay | competition with immobilised ligand | 1 µM | 100 |
| F[C@@H]1CCN(c2nccc(-c3cnn4ncccc34)n2)C1 | binding |  | 1 µM | 100 |
| O=C(Nc1c[nH]nc1C(=O)NC1CCNCC1)c1cc(F)cc(F)c1 | binding | competition with immobilised ligand | 1 µM | 99 |
| N[C@H]1CCN(c2nccc(-c3cnn4ncccc34)n2)C1 | binding |  | 1 µM | 100 |
| O=C(N1CCS(=O)(=O)CC1)N1C[C@H](c2ccc(OC(F)(F)F)cc2)C[C@H](c2nc(C3CC3)no2)C1 | cell-free assay | competition with immobilised ligand | 1 µM | 100 |
| Cc1cnn2ncc(-c3ccnc(N(C)C)n3)c2c1 | binding |  | 1 µM | 91 |
| CNC(=O)[C@@H]1CC[C@@H](n2c(-c3ccc4cnccc4c3)nc3ccc(C(=O)NCc4cccc(C(N)=O)c4)cc32)C1 | binding | competition with immobilised ligand | 1 µM | 100 |
| c1cnn2ncc(-c3ccnc(N4CCC45COC5)n3)c2c1 | binding |  | 1 µM | 88 |
| CNCc1ccccc1-c1csc([C@H](C)Nc2nc(C)nc3cc(OC)c(OC)cc23)c1 | cell-free assay | competition with immobilised ligand | 1 µM | 100 |
| FC(F)(F)Oc1cccc(-c2cnc3ccc(-c4ccncc4)nn23)c1 | cell-free assay | competition with immobilised ligand | 5 µM | 68 |
| CS(=O)(=O)c1cc(C2(NC(=O)c3cncc4c3cnn4-c3ccc(F)cc3)CC2)ccn1 | cell-free assay | competition with immobilised ligand | 1 µM | 100 |
| Nc1ncc2c(n1)-c1c([nH]c3ccc(C#CC4CC4)cc13)CCCC2 | binding | competition with immobilised ligand | 1 µM | 88 |
| CCOC(=O)c1cc2cc(-c3cc(C(=O)NCc4ccc(C(=O)O)cc4)nn3C)ccc2[nH]1 | cell-free assay | competition with immobilised ligand | 0.1 µM | 100 |
| CN(c1nccc(-c2cnn3ncccc23)n1)C1CC1 | binding |  | 1 µM | 100 |
